pIC50: −log10 of the molar value. Calls of active or inactive are those of the source. No cut-off for these calls is given here.
Key:
[1] = target: T1, DNA topoisomerase 1 (Homo sapiens) (UniProt P11387); assay: Inhibition of DNA topoisomerase 1-mediated relaxation of supercoiled plasmid DNA at 100 uM after 3 hrs by gel electrophoresis
T1 sequence (whole entry): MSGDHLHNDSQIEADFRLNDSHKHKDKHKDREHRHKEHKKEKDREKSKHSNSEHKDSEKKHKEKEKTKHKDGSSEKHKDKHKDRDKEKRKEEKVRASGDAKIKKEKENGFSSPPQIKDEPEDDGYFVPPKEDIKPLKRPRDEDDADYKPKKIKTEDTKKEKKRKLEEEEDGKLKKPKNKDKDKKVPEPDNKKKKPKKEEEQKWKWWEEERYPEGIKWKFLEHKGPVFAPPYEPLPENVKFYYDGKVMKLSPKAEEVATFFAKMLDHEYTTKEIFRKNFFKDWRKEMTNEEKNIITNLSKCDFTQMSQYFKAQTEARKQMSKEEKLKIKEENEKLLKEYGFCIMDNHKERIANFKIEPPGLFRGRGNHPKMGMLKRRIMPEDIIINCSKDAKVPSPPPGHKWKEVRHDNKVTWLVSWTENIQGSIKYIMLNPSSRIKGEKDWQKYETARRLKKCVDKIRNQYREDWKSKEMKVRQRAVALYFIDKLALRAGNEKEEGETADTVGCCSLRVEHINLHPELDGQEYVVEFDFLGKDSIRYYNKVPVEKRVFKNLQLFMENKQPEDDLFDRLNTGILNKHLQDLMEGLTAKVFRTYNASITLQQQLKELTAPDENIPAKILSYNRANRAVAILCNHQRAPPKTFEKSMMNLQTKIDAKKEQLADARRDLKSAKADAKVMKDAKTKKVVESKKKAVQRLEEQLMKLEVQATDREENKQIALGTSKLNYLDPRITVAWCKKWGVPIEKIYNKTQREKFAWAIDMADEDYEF
How it was run: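 Topoisomerase I kit assay. Compound at 100 µM final with 0.5% DMSO. Started with 5 U topo I, run 30 min at 37 °C, stopped with 1% SDS. Products resolved on 1% agarose in TAE at 80 V for 3 h, ethidium-stained. Inhibition scored 0 to 3+.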

Jurkat = assay: Cytotoxicity against human Jurkat cells after 72 hrs by XTT assay; format: functional, cell-based
How it was run: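 Exponentially growing Jurkat cells (RPMI 1640, 10% heat-inactivated FBS, 1% P/S, 2 mM glutamine) seeded at 5.5 × 10³ cells/well. Exposed to ten serial threefold dilutions of compound or DMSO vehicle in medium, triplicate wells, 72 h. XTT labeling mixture then added for 4 h at 37 °C, A450 read. IC50 by non-linear regression; mean ± SD of at least three experiments.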

HeLa = assay: Cytotoxicity against human HeLa cells after 72 hrs by MTT assay; format: functional, cell-based
How it was run: (§1)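 Exponentially growing cells seeded at 1–8 × 10³ cells/well and left 24 h. Medium then replaced with medium holding compound in DMSO (final DMSO <0.1%), ten serial threefold dilutions, or DMSO alone. Triplicate wells, 72 h exposure. MTT added, 1 h at 37 °C, formazan dissolved in DMSO, A550 read. IC50 by non-linear regression; mean ± SD of at least three experiments.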

HT-29 = assay: Cytotoxicity against human HT-29 cells after 72 hrs by MTT assay; format: functional, cell-based; conditions: HT-29, 72 h; how it was run: as §1
HepG2 = assay: Cytotoxicity against human HepG2 cells after 72 hrs by MTT assay; format: functional, cell-based; conditions: HepG2, 72 h; how it was run: as §1
PC-3 [2] = assay: Cytotoxicity against human PC3 cells after 72 hrs by MTT assay; format: functional, cell-based; conditions: PC-3, 72 h; how it was run: as §1
BJ [3] = assay: Cytotoxicity against human BJ cells after 72 hrs by MTT assay; format: cell-based; how it was run: as §1
BJ [4] = assay: Selectivity ratio of IC50 for human BJ cells to IC50 for human PC3 cells
PC-3 [5] = assay: Ratio of betulinic acid IC50 to compound IC50 for human PC3 cells; format: functional
[6] = in the assay text read “after 30 mins” for “after 3 hrs”

| inhibition [1, 6] | inhibition [1] | Compound | pIC50 (Jurkat) | pIC50 (HeLa) | pIC50 (HT-29) | pIC50 (HepG2) | pIC50 (PC-3 [2]) | pIC50 (BJ [3]) | Ratio IC50 (BJ [4]) | Ratio IC50 (PC-3 [5]) |
| --- | --- | --- | --- | --- | --- | --- | --- | --- | --- | --- |
| Active | – | Cc1nccn1C(=O)OC[C@]12CC[C@@H]([C@@H](C)C=O)C1[C@H]1CC[C@@H]3[C@@]4(C)CC[C@H](O)C(C)(C)[C@@H]4CC[C@@]3(C)[C@]1(C)CC2 (stereo partly drawn) | 4.67 | 4.78 | 4.80 | 4.84 | – | – | – | – |
| – | inactive | C=C(COC)[C@@H]1CC[C@]2(COC(=O)n3cncn3)CC[C@]3(C)[C@H](CC[C@@H]4[C@@]5(C)CC[C@H](OC(=O)n6cncn6)C(C)(C)[C@@H]5CC[C@]43C)[C@@H]12 | – | – | 4.91 | – | 5.19 | – | – | – |
| Active | – | C=C(C)[C@@H]1CC[C@]2(CO)CC[C@]3(C)[C@H](CC[C@@H]4[C@@]5(C)CC[C@H](OC(=O)n6cncn6)C(C)(C)[C@@H]5CC[C@]43C)[C@@H]12 | 4.91 | 5.16 | 5.31 | 5.14 | 5.68 | 4.40 | 15 | – |
| Active | – | C=C(C)[C@@H]1CC[C@]2(C(=O)n3cncn3)CC[C@]3(C)[C@H](CC[C@@H]4[C@@]5(C)C=C(O)C(=O)C(C)(C)[C@@H]5CC[C@]43C)[C@@H]12 | 4.98 | 5.27 | 5.48 | 5.13 | 5.74 | 4.55 | 15 | 12 |
| inactive | – | C=C(COC)[C@@H]1CC[C@]2(COC(=O)n3ccnc3C)CC[C@]3(C)[C@H](CC[C@@H]4[C@@]5(C)CC[C@H](OC(=O)n6ccnc6C)C(C)(C)[C@@H]5CC[C@]43C)[C@@H]12 | < 4.52 | 4.87 | < 4.52 | 4.55 | – | – | – | – |
| inactive | – | C=C(COC)[C@@H]1CC[C@]2(COC(=O)n3ccnc3C)CC[C@]3(C)[C@H](CC[C@@H]4[C@@]5(C)CC[C@H](O)C(C)(C)[C@@H]5CC[C@]43C)[C@@H]12 | 4.61 | 5.05 | 4.98 | 4.84 | – | – | – | – |
| – | inactive | C=C(C)[C@@H]1CC[C@]2(COC(=O)n3cncn3)CC[C@]3(C)[C@H](CC[C@@H]4[C@@]5(C)CC[C@H](OC(=O)n6cncn6)C(C)(C)[C@@H]5CC[C@]43C)[C@@H]12 | – | – | 4.76 | – | 5.10 | – | – | – |
| inactive | – | C=C(C)[C@@H]1CC[C@]2(C(=O)n3ccnc3C)CC[C@]3(C)[C@H](CC[C@@H]4[C@@]5(C)C=CC(=O)C(C)(C)[C@@H]5CC[C@]43C)[C@@H]12 | 4.90 | 4.97 | 5.05 | 5.17 | – | – | – | – |
| – | Active | C=C(C)[C@@H]1CC[C@]2(C(=O)O)CC[C@]3(C)[C@H](CC[C@@H]4[C@@]5(C)CC[C@H](OC(=O)n6ccnc6C)C(C)(C)[C@@H]5CC[C@]43C)[C@@H]12 | 5.21 | 5.12 | 5.24 | 5.14 | – | 4.38 | – | – |
| – | – | C=C(C)[C@@H]1CC[C@]2(COC(=O)n3cncn3)CC[C@]3(C)[C@H](CC[C@@H]4[C@@]5(C)CC[C@H](OC(C)=O)C(C)(C)[C@@H]5CC[C@]43C)[C@@H]12 | – | – | < 4.52 | – | < 4.52 | – | – | – |
| – | Active | C=C(COC)[C@@H]1CC[C@]2(COC(=O)n3cncn3)CC[C@]3(C)[C@H](CC[C@@H]4[C@@]5(C)CC[C@H](O)C(C)(C)[C@@H]5CC[C@]43C)[C@@H]12 | 5.02 | 4.61 | 5.24 | 5.04 | 5.59 | 4.33 | 15 | – |
| – | inactive | C=C(C)[C@@H]1CC[C@]2(C(=O)n3ccnc3C)CC[C@]3(C)[C@H](CC[C@@H]4[C@@]5(C)CCC(=O)C(C)(C)[C@@H]5CC[C@]43C)[C@@H]12 | 5.28 | 5.38 | 5.33 | 5.26 | – | 4.32 | – | – |
| – | inactive | C=C(C)[C@@H]1CC[C@]2(COC(=O)n3cncn3)CC[C@]3(C)[C@H](CC[C@@H]4[C@@]5(C)CC[C@H](O)C(C)(C)[C@@H]5CC[C@]43C)[C@@H]12 | – | – | 5.12 | – | 5.33 | – | – | – |
| inactive | – | C=C(C)[C@@H]1CC[C@]2(COC(=O)n3ccnc3C)CC[C@]3(C)[C@H](CC[C@@H]4[C@@]5(C)CC[C@H](O)C(C)(C)[C@@H]5CC[C@]43C)[C@@H]12 | 4.80 | 4.96 | 4.79 | 4.44 | – | – | – | – |
| – | – | C=C(C)[C@@H]1CC[C@]2(C(=O)O)CC[C@]3(C)[C@H](CC[C@@H]4[C@@]5(C)CC[C@H](O)C(C)(C)[C@@H]5CC[C@]43C)[C@@H]12 [BETULINIC ACID] | 4.57 | 4.59 | 4.89 | 4.44 | 4.67 | – | – | – |
| – | – | C=C(C)[C@@H]1CC[C@]2(COC(=O)n3ccnc3C)CC[C@]3(C)[C@H](CC[C@@H]4[C@@]5(C)CC[C@H](OC(C)=O)C(C)(C)[C@@H]5CC[C@]43C)[C@@H]12 | < 4.52 | < 4.52 | < 4.52 | < 4.52 | – | – | – | – |
| – | – | C=C(C)[C@@H]1CC[C@]2(COC(C)=O)CC[C@]3(C)[C@H](CC[C@@H]4[C@@]5(C)CC[C@H](OC(=O)n6cncn6)C(C)(C)[C@@H]5CC[C@]43C)[C@@H]12 | – | – | < 4.52 | – | < 4.52 | – | – | – |
| – | Active | C=C(C)[C@@H]1CC[C@]2(C(=O)n3cncn3)CC[C@]3(C)[C@H](CC[C@@H]4[C@@]5(C)CC[C@H](OC(=O)n6cncn6)C(C)(C)[C@@H]5CC[C@]43C)[C@@H]12 | 4.94 | 5.39 | 5.72 | 5.17 | 5.96 | 4.71 | 15 | 19 |
| inactive | – | C=C(C)[C@@H]1CC[C@]2(COC(=O)n3ccnc3C)CC[C@]3(C)[C@H](CC[C@@H]4[C@@]5(C)CC[C@H](OC(=O)n6ccnc6C)C(C)(C)[C@@H]5CC[C@]43C)[C@@H]12 | < 4.52 | < 4.52 | < 4.52 | < 4.52 | – | – | – | – |
| Active | – | C=C(C)[C@@H]1CC[C@]2(C(=O)O)CC[C@]3(C)[C@H](CC[C@@H]4[C@@]5(C)C=C(OC(=O)n6ccnc6C)C(=O)C(C)(C)[C@@H]5CC[C@]43C)[C@@H]12 | 5.03 | 5.19 | 5.23 | 5.33 | – | 4.43 | – | – |
| – | – | C=C(C)[C@@H]1CC[C@]2(COC(C)=O)CC[C@]3(C)[C@H](CC[C@@H]4[C@@]5(C)CC[C@H](OC(=O)n6ccnc6C)C(C)(C)[C@@H]5CC[C@]43C)[C@@H]12 | < 4.52 | < 4.52 | < 4.52 | < 4.52 | – | – | – | – |
